PubChem BioAssay AID624466 (The Scripps Research Institute Molecular Screening Center, 2012)
Screen size: about 360,000 compounds; about 5,400 (1.5%) were called active.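 The calls were made as follows: active = inhibition above a per-plate cutoff, the mean inhibition of test compounds on that plate plus 3 SD (cut at about 49% in these data); inactive = the rest.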 Shown is part of a subset that was picked to be rich in actives.

Each molecule was assayed against Trace amine-associated receptor 1 (Homo sapiens) (UniProt Q96RJ0) (assay: human TAAR1 antagonists, primary screen, Fluo-8 calcium fluorescence, CHO RD-HGA16 cells (AID 624466;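 also: 0% = DMSO plus EC80 beta-PEA response and 100% = DMSO alone without agonist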)). Conditions: CHO RD-HGA16 TAAR1, Fluo-8 calcium fluorescence, antagonist; at 3 µM; active compounds read high.
Chain of Trace amine-associated receptor 1 (Homo sapiens) (Q96RJ0 whole entry, looked up): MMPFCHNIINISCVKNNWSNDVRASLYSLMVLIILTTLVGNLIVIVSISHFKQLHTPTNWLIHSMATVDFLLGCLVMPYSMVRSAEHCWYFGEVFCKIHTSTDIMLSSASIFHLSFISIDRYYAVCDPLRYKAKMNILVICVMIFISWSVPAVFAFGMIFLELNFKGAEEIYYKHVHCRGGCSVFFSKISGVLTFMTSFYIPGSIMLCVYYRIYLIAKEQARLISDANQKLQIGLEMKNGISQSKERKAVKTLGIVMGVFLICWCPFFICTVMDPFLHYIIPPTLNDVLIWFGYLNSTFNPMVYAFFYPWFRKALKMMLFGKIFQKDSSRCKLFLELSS
Summary of the method: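 Assay system: CHO-derived RD-HGA16 cells stably expressing human TAAR1 plus Gα16. Timing: 140 s kinetic read after compound, 140 s after agonist. Technique: kinetic Fluo-8 calcium fluorescence measurement. Measure: % inhibition of agonist calcium response.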
With `CCCCCCCCN1C(=O)[C@@H](CC(=O)NCc2ccccc2)C[C@@]2(C(=O)OC)C1=C[C@H](C(C)(C)C)O[C@@H]2C` the inhibition was -4.61% (inactive). With `COc1ccc(N2CCN(C(=O)COC(=O)c3cccc(S(=O)(=O)Nc4ccccc4OC)c3)CC2)cc1` the inhibition was 21.7% (inactive). `C[C@H]1CN([C@@H](C)CO)S(=O)(=O)c2ccc(-c3cccc(F)c3)cc2O[C@@H]1CN(C)C` was tested, and the inhibition was -12.6% (inactive). In the case of `Cc1c(C(=O)NCc2ccccc2)cnn1-c1ccccc1`, the inhibition is reported as -4.01% (inactive). In the case of `O=C(COC(=O)c1ncc(Cl)c(Cl)c1Cl)NC1CCS(=O)(=O)C1` (stereo unspecified), the inhibition is reported as -31.4% (inactive). `CC(C)C[C@H](NC(=O)CC1CCCC1)C(=O)N1CCC[C@H]1C(=O)NCc1ccccc1` was tested, and the inhibition was -24.5% (inactive). For `COc1cc(C#Cc2ccc3cc(CCCO)oc(=O)c3c2)cc(OC)c1`, the inhibition was 26.9% (inactive). In the case of `O=C(Nc1ccon1)c1nc[nH]c1C(=O)NCc1ccccc1`, the inhibition is reported as -5.83% (inactive). For `N#Cc1ccc(OCCCN2CCC(C(O)(c3ccccc3)c3ccccc3)CC2)c(F)c1`, the inhibition was 18.2% (inactive). For `CC(C)n1ncc2c(C(=O)Nc3ccc(CC#N)cc3)cc(C3CC3)nc21`, the inhibition was 35.5% (inactive). `O=C(CN1CCN(c2ccc(O)cc2)CC1)NC1CCCc2ccccc21` (stereo unspecified) was tested, and the inhibition was -0.58% (inactive). For `CC1(C)OC(=O)C2=C(CC(CCc3ccccc3)OC2c2ccc(Cl)cc2)O1` (stereo unspecified), the inhibition was 18.9% (inactive). With `CSCc1ccc(C(=O)Nc2cc(C)cc(C)c2)cc1` the inhibition was 16.7% (inactive). With `Cc1cccc(NC(=O)CN2CCN(CC(=O)NCC3(N4CCCCC4)CCCCC3)CC2)c1C` the inhibition was -28.3% (inactive). `CCOc1ccc(C(=O)NC(=S)Nc2ccc(N3CCOCC3)c(Cl)c2)cc1[N+](=O)[O-]` was tested, and the inhibition was 51.3% (active). In the case of `CCOC(=O)N1C(=O)C[C@](Sc2ccc(C)cc2)(C(=O)OC)[C@H]1c1ccccc1`, the inhibition is reported as 6.96% (inactive). With `C[C@H](NC(=O)c1nc[nH]c1C(=O)NCC(=O)OC(C)(C)C)c1ccccc1` the inhibition was -2.15% (inactive). With `COc1cc2ccccc2cc1C(=O)Nc1ccc(NC(=O)c2cccs2)cc1` the inhibition was 58.9% (active). For `CCC(c1nc2ccccc2[nH]1)n1c(=O)c(-c2cccs2)nc2ccccc21` (stereo unspecified), the inhibition was -2.04% (inactive). With `O=C(NC1CCC(O)CC1)c1ccccc1OCc1ccc(F)cc1` (stereo unspecified) the inhibition was -21.4% (inactive). With `Cc1c(C(=O)Nc2cccc(S(=O)(=O)N3CCOCC3)c2)oc2ccccc12` the inhibition was 13.3% (inactive). `COc1cccc(/C=N/Nc2cc(C)nc(-c3ccccc3O)n2)c1O` was tested, and the inhibition was 64.5% (active). For `O=C(Cc1ccc(Cl)cc1)NC(=S)Nc1ccccc1O`, the inhibition was 104% (active). With `Cc1cc(=O)[nH]c2nnnn12` the inhibition was -7.21% (inactive). For `CCCCNC(=O)OC1CC2CC1[C@H]1CCCCN1C2=O` (stereo partly specified), the inhibition was -1.17% (inactive). With `Cc1ccc(C(=O)N2CC(=O)Nc3ccccc32)o1` the inhibition was -3.59% (inactive). With `CC(C)(C)S(=O)N1Cc2cc(C(=O)NCCCN3CCOCC3)nc(-c3cccc(-c4cc5ccccc5o4)c3)c2[C@H]1CCO` (stereo partly specified) the inhibition was 8.67% (inactive). With `CNC(=O)c1ccsc1NC(=O)c1ccc(S(=O)(=O)N2CCc3ccccc32)cc1` the inhibition was 62.9% (active). `COc1cc(C(C(=O)NC2CCCC2)N(Cc2ccccc2)C(=O)c2snc(C(N)=O)c2N)ccc1O` (stereo unspecified) was tested, and the inhibition was 23.1% (inactive). In the case of `O=C(Nc1cccc(S(=O)(=O)N2CCCCC2)c1)c1cncc(Br)c1`, the inhibition is reported as 28.2% (inactive). In the case of `Cc1ccc2cc(C)c(N3CCN(c4ccc(F)cc4)CC3)nc2c1`, the inhibition is reported as -19.1% (inactive). For `CC/C(=N/Nc1ccccc1)c1cnnc(SC)n1`, the inhibition was 74.9% (active). For `Cc1ccc(S(=O)(=O)N(CC(=O)NCc2ccco2)c2ccccc2C)cc1`, the inhibition was 5.84% (inactive). In the case of `CSc1ncccc1C(=O)N1CCCC(Nc2ccc(F)c(F)c2)C1` (stereo unspecified), the inhibition is reported as 4.84% (inactive). `COc1ccc2[nH]cc(CCN3C(=O)c4ccc(C(=O)O)cc4C3=O)c2c1` was tested, and the inhibition was -11.2% (inactive). For `Cc1cc2nc3c(=O)[nH]c(=O)nc-3n(C[C@H](O)[C@H](O)[C@H](O)CO)c2cc1C`, the inhibition was 18.8% (inactive). For `COc1ccc(C2CC(=O)Oc3ccc(C(C)(C)C)cc32)cc1` (stereo unspecified), the inhibition was 52.5% (active). For `Cc1onc(-c2ccccc2Cl)c1C(=O)OCc1nnc(-c2ccccc2)o1`, the inhibition was 14.8% (inactive). In the case of `C[C@@H]1CN([C@H](C)CO)C(=O)CCCn2cc(nn2)CO[C@H]1CN(C)C(=O)Nc1ccc(N2CCCCC2)cc1`, the inhibition is reported as -12.4% (inactive). With `Cc1cc(Br)ccc1NC(=O)c1sc2ncn(CC(=O)N3CCN(c4ccccn4)CC3)c(=O)c2c1C` the inhibition was 12% (inactive). For `CC(C)(C)n1nc(C2CC2)c(Br)c1NC(=O)c1ccccc1F`, the inhibition was -16.1% (inactive). In the case of `O=C(Nc1cc(Br)ccc1F)c1nc[nH]c1C(=O)NCc1ccccc1`, the inhibition is reported as -18.3% (inactive). `Cc1cc(/C=N/NC(=O)CC2(C)OCCO2)c(C)n1-c1ccc(Cl)c(Cl)c1` was tested, and the inhibition was -4.93% (inactive). `COc1cc(OC)c(-n2cc(-c3ccc(Cl)cc3)[nH]c2=O)cc1Cl` was tested, and the inhibition was 85.5% (active). With `C/C(=N\Nc1ccccc1)c1cccs1` the inhibition was 8.01% (inactive). For `CCOC(=O)C1CCN(C(=O)C2(NC(=O)Nc3cccc(F)c3)CCCCC2)CC1`, the inhibition was -26.8% (inactive). `S=C(Nc1ccc(Br)cc1)NC1CCN(Cc2ccccc2)CC1` was tested, and the inhibition was 51.4% (active). `O=C(c1ccco1)N1CCN(C(=O)C2CCCN(S(=O)(=O)c3cccc4nsnc34)C2)CC1` (stereo unspecified) was tested, and the inhibition was 8.68% (inactive). For `COCCn1c(C)cc(C(=O)CSc2nnc(C3CC3)n2C2CC2)c1C`, the inhibition was 10.2% (inactive). In the case of `Cc1c(NC(=O)c2cc(-c3ccc(Cl)s3)nc3ccccc23)c(=O)n(-c2ccccc2)n1C`, the inhibition is reported as 23.5% (inactive). `CCCNC(=O)C[C@@H]1CC[C@@H]2[C@H](COC[C@H](O)CN2C(=O)c2cc(Cl)cc(Cl)c2)O1` was tested, and the inhibition was -27.3% (inactive). In the case of `Cc1cccc(N2CCN(Cc3nc(C4CC4)no3)CC2)n1`, the inhibition is reported as -31.7% (inactive). In the case of `O=C(CCc1ccccc1)NNC(=O)COc1ccc(Cl)cc1`, the inhibition is reported as -2.05% (inactive). `O=c1oc2ccccc2c(=O)c2ccccc12` was tested, and the inhibition was 3.02% (inactive). In the case of `CCOc1ccc(N2CC(C(=O)N/N=C/c3sccc3C)CC2=O)cc1` (stereo unspecified), the inhibition is reported as 105% (active). `O=C(NCCN1CCOCC1)c1ccc(/C=C2\Sc3ccccc3N(Cc3ccc(F)cc3)C2=O)cc1` was tested, and the inhibition was 70.2% (active). With `C/C(=N\Nc1nc(Nc2ccccc2)nc(N2CCOCC2)n1)c1cccs1` the inhibition was 9.62% (inactive). `O=C(NC1CCCC1)C1c2ccccc2OCC(=O)N1Cc1ccccc1` (stereo unspecified) was tested, and the inhibition was -5.5% (inactive). `Cn1c(=O)c2c(ncn2CC(=O)N/N=C/c2cn[nH]c2-c2ccc(F)cc2)n(C)c1=O` was tested, and the inhibition was 2.24% (inactive). `O=C(Nc1c(Cl)c(C2CC2)nn1-c1ccccc1)C(Cl)(Cl)Cl` was tested, and the inhibition was -12.3% (inactive). For `COc1ccc(Cl)cc1NC(=O)CCS(=O)(=O)c1cc2c(cc1C)NC(=O)CO2`, the inhibition was 63.3% (active). In the case of `COc1cccc(CNc2nc(NCc3ccccc3OC)nc3ccsc23)c1`, the inhibition is reported as 36.8% (inactive). For `CC1Cc2[nH][nH]c(=O)c2C(C2CC2)O1` (stereo unspecified), the inhibition was -0.95% (inactive). `COc1ccc(C(=O)NC2CCCc3c2cnn3-c2cccc(C)c2C)c(OC)n1` (stereo unspecified) was tested, and the inhibition was 62.1% (active). In the case of `CCOC(=O)C1=C(C(=O)OCC)C2N(Cc3ccc(C#N)cc3)c3ccccc3[C@@]23C[C@@H](C(=O)OC)N(S(=O)(=O)c2ccc(F)cc2)C3=N1` (stereo partly specified), the inhibition is reported as -16.3% (inactive). For `COc1ccc(-c2nc3ccccc3n2CCC(C)C)cc1OC`, the inhibition was 19.6% (inactive). For `COc1cccc(CC2(CO)CCN(Cc3cnc(-c4cccc(C)c4)nc3)CC2)c1`, the inhibition was 5.01% (inactive). `COC(=O)[C@]12C[C@H](CC(=O)NCc3ccc(C)o3)C(=O)N(CCC3=CCCCC3)C1=C[C@H](C(C)(C)C)O[C@@H]2C` was tested, and the inhibition was -24.7% (inactive). In the case of `CC(=O)Nc1cccc(NC(=O)c2ccc3c(c2)CCN3S(C)(=O)=O)c1`, the inhibition is reported as 50% (active). For `COc1ccc(NC(=O)c2cc(-c3cc(OC)c(OC)c(OC)c3)nc3ccccc23)c(OC)c1`, the inhibition was 3.05% (inactive). For `COc1cc(C2CC(=O)Oc3cc(OC)c(OC)c(OC)c32)cc(OC)c1OC` (stereo unspecified), the inhibition was 3.9% (inactive). For `CN(CC(=O)Nc1ccccc1Cl)C(=O)c1ccccc1SCC(=O)N1CCCC1`, the inhibition was -6.53% (inactive). For `CN(C(=O)CN(CCO)CC(=O)N(C)C(C)(C)Cc1ccccc1)C(C)(C)Cc1ccccc1`, the inhibition was 86.5% (active). For `O=C(C1=C[C@H](c2ccc(C(F)(F)F)cc2)C[C@H](OCc2ccc(CO)cc2)O1)N1CCN(Cc2ccccc2)CC1`, the inhibition was 7.66% (inactive). In the case of `C=CC[C@H](CC(=O)N(CCO)Cc1ccccc1)C(=O)N[C@@H](COC(=O)[C@@H](CC=C)Cc1ccc(F)cc1)Cc1ccccc1`, the inhibition is reported as 61.4% (active). For `Cc1ccc(C)c(CN2CCC(CNC(=O)C3CCCN(c4ncnc5c4nc4n5CCCCC4)C3)CC2)c1` (stereo unspecified), the inhibition was -10.2% (inactive). `CCC(C(=O)NCc1ccccc1)n1c(Cc2cc(F)cc(F)c2)nc2ccccc21` (stereo unspecified) was tested, and the inhibition was -4.56% (inactive). For `Cc1ccc(-c2cc(=O)[nH]c(NCc3ccccc3)n2)cc1`, the inhibition was -9.41% (inactive). In the case of `O=C(Nc1nnc(SCc2c(Cl)cccc2Cl)s1)c1cccc([N+](=O)[O-])c1`, the inhibition is reported as -16.3% (inactive). For `COc1cc(OC)cc(-c2sc3ccc(OC)cc3c2-c2ccc3cc[nH]c3c2)c1`, the inhibition was -5.68% (inactive). For `O=C(NCc1cccnc1)c1ccc2nc([C@@H]3O[C@H](CO)[C@H](O)[C@H](O)[C@H]3O)[nH]c2c1`, the inhibition was 1.36% (inactive). In the case of `O=S1(=O)c2c(cccc2N2CCCC2)O[C@H](COCc2ccccc2)CN1C1CC1`, the inhibition is reported as 23.8% (inactive). For `COc1ccc(N(CC(=O)Nc2cc(OC)ccc2OC)S(=O)(=O)c2c(C)noc2C)cc1`, the inhibition was 4.12% (inactive). `CC(=O)c1ccccc1OCc1ccc(C(=O)c2ccccc2)cc1` was tested, and the inhibition was 71.8% (active). For `CCOC(=O)C1=CN(Cc2ccc(Br)cc2)S(=O)(=O)N(C)C1C` (stereo unspecified), the inhibition was 17.8% (inactive). With `COc1ccc(-c2ccccc2C2Cc3nnccc3CN2C(=O)Nc2ccccc2)cc1` (stereo unspecified) the inhibition was -11.4% (inactive).
